Mdm2 MdmX PPI = human Mdm2/MdmX binding inhibition; 330,000 compounds, 3% hits; inhibition, % at 8 µM; SaOS-2 split-luciferase Mdm2/MdmX complementation, luminescence; O15151+Q00987;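 active = inhibition of at least 50% at 8 µM in the primary screen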
Target sequence (O15151 whole entry, looked up): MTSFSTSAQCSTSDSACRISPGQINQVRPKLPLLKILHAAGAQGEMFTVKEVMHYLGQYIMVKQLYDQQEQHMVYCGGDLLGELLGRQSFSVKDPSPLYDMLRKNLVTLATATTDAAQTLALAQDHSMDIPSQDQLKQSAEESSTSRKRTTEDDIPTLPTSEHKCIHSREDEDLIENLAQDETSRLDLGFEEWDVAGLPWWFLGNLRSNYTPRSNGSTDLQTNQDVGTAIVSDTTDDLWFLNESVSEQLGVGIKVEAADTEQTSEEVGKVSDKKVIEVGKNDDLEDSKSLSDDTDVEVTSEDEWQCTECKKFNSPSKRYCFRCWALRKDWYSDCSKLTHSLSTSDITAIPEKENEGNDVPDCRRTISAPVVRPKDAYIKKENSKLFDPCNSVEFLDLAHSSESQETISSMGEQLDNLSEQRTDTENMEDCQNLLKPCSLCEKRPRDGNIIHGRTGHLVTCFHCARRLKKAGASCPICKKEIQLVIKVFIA
Target sequence (Q00987 whole entry, looked up): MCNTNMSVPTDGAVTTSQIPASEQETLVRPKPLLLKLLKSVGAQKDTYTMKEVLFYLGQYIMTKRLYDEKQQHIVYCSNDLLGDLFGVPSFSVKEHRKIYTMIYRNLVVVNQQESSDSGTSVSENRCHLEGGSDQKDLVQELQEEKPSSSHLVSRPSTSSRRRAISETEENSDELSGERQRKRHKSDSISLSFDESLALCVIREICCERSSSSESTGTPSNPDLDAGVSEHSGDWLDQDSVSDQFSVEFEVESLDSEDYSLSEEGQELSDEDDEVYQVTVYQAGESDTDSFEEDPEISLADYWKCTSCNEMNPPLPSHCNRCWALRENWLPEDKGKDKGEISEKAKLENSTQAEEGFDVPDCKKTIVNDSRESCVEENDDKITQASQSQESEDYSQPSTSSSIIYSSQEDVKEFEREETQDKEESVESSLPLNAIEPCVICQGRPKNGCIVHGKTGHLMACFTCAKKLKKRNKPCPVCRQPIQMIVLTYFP
CSC inhib = blocks cancer stem cells; cancer stem cell-like cells viability, luminescence; inhibition, % at 7.5 µM; 300,000 compounds, 1.1% hits; in the data active = inhibition above about 75%; inconclusive = no clear call, values can overlap the other calls; tested in HMLE shEcad cells
SKKanGAS inh = SKKanGAS growth inhibition | S. pyogenes SKKanGAS, kanamycin growth, BacTiter-Glo, 6 h | inhibition, % at 7.5 µM | 300,000 compounds, 1.3% hits | AID 1662;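 active = mean replicate score, as percent of positive control median, at least 50; inconclusive = mean below 50 but one replicate at or above 50; inactive = mean and every replicate below 50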;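 note: strain carries kanamycin resistance gene driven by streptokinase promoter and grows in 40 µg/ml kanamycin; loss of luminescence reflects streptokinase promoter inhibition or plain growth inhibition; 0% = median of DMSO wells and 100% = positive control at its reference dose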
Beta apoptosis = beta cell apoptosis inhibition; INS-1E cytokine-induced death, ATP luminescence, 48 h; percent of positive-control rescue, neutral wells zero; protection from apoptosis, % (no concentration beside the values); 300,000 compounds, 0.8% hits; AID 435005;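 active = Every replicate reaches about 75%, or at least half do and their mean reaches it too, limit read from the data; inconclusive = At least half of replicates reach the limit but their mean does not; inactive = Under half of replicates reach the limit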;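 note: 0% = cytokine-treated negative control wells and 100% = positive control rescue; higher means more ATP so stronger rescue from cytokine killing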
T cruzi repl = T. cruzi replication inhibition | 300,000 compounds, 1.4% hits | inhibition, % (no concentration beside the values) | T. cruzi beta-gal in NIH3T3, luminescence, 90 h;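 active = mean inhibition across valid replicates above about 55%, limit read from the data; inconclusive = mean below that limit but half or more replicates reach it; inactive = mean below it, under half of replicates reach it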;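 note: signal also drops with host cell toxicity which is not excluded here; 0% = plate median of DMSO wells and 100% = zero luminescence signal; higher percent means less beta-gal luminescence so fewer parasites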
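System: Mouse NIH/3T3 fibroblasts infected with β-gal-expressing T. cruzi Tulahuen C4 | Quantity: NIH/3T3 cells, 5,000 per well | Reagent: 5000 reporter trypomastigotes per well | Dosing: Compound pinned at 50 nL/well, DMSO | Schedule: 3 h host attachment, then at least 90 h co-culture | Detection: GalScreen luminescence, 60 min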
Lmaj promast = reduces viability of Leishmania major promastigotes | 200,000 compounds, 9% hits | inhibition, % at 10 µM | resazurin fluorescence viability; in the data active = inhibition above about 50%;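 note: promastigotes grown with compound for 44 hours at 28 °C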
Active calls of the source: *; ? = inconclusive; . = not tested or not shown. A selection: hits, their analogues and other compounds. The true share with any hit is near 9.4%.

SMILES	Mdm2 MdmX PPI	CSC inhib	SKKanGAS inh	Beta apoptosis	T cruzi repl	Lmaj promast
COc1ccc(C)cc1NC(=O)CSc1nc(=O)n(CCCN2CCOCC2)c2c1CCCC2	15	6	-10	.	0	.
O=C(COC(=O)CN1C(=O)NC2(CCCC2)C1=O)Nc1c(Cl)cccc1C(F)(F)F	-1	-11	2	-4	-10	.
O=C(CSc1nnc(-c2ccncc2)n1Cc1ccco1)OC1CCCCC1	-14	.	4	-1	-3	81*
Cc1ccc(C(=O)NC2CCCc3c2cnn3-c2ccc(F)cc2F)cn1 (stereo not given)	14	5	-4	100*	2	.
CC(C)(C)n1nnnc1C(c1cccnc1)N1CCN(C2CCCCC2)CC1 (stereo not given)	27	3	-2	0	-8	7
CN1c2ccccc2C(C)(C)C12C=Nc1c(ccc3ccccc13)O2 (stereo not given)	44	23	105*	1	16	5
COc1ccccc1NC(=S)N1CCn2cccc2C1c1cccnc1 (stereo not given)	-12	-6	0	-3	10	78*
Cc1cccc(NC(=S)NCCc2ccc3c(c2)OCCO3)c1C	4	-7	3	-2	-13	2
Cc1ccccc1N(CC(=O)N1CCOCC1)S(C)(=O)=O	10	-7	2	-8	-7	-6
CC(CNCc1ccc2c(c1)OCO2)NCc1ccc2c(c1)OCO2 (stereo not given)	-8	.	0	0	12	93*
O=C(N/N=C(\c1ccccc1)c1cccnc1)c1cc(O)ccc1O	0	-3	1	-18	65*	.
O=C(N/N=C/c1cc([N+](=O)[O-])ccc1O)c1ccncc1	16	-3	92*	-1	-2	.
CN(C)CCCN(C(=O)c1cccs1)c1nc(-c2ccccc2)cs1	31	2	.	0	.	100*
Cc1c(Br)cc(C(=O)OC2CCN(C)CC2)c(C)c1C	32	65	5	-4	51	86*
CCCC[n+]1ccn(-c2nc3ccccc3nc2[N-]S(=O)(=O)c2ccc(Br)cc2)c1	34	4	5	-1	3	.
CC(C)[C@H](NC(=O)[C@@H]1CSC2c3ccccc3C(=O)N21)C(=O)NC1CCCCC1 (stereo not given in full)	22	-8	-2	2	-12	.
CCOP(=O)(OCC)C(Nc1cccc(C(F)(F)F)c1)c1ccc(C)cc1 (stereo not given)	12	.	-5	7	5	59*
OCCNCCCOc1ccc(Cl)cc1Br	38	13	1	-22	29	87*
Cn1cccc1CC(=O)NNC(=S)NC(=O)c1ccc(F)cc1	3	3	65*	1	-3	.
CCCn1c2ccccc2c2cnn(CC(=O)NC3CCC(C)CC3)c(=O)c21 (stereo not given)	26	-18	-10	1	-3	.
CCOc1ncccc1C(=O)OCc1c(F)cccc1Cl	10	.	17	-3	-4	14
C=CCN=c1scc(-c2ccco2)n1/N=C/c1ccc(O)c(O)c1O	10	16	-3	5	-4	.
CCCOc1ccc(/C=C2\SC(=S)N(CC3CCCO3)C2=O)cc1 (stereo not given)	-19	19	10	-1	-8	66*
CC(C)Oc1ccc(C(=O)Nc2ccc(N3CCCCC3)cc2)cc1	12	16	1	0	12	51*
CC(CNC(=S)Nc1cc(F)cc(F)c1)CSc1ccc(Cl)cc1 (stereo not given)	25	87*	55*	13	7	48
SMILES	Mdm2 MdmX PPI	CSC inhib	SKKanGAS inh	Beta apoptosis	T cruzi repl	Lmaj promast
O=C(NC1CCCC1)C(c1ccncc1)N(Cc1ccco1)C(=O)c1ccc(-c2ccccc2)[nH]1 (stereo not given)	-8	18	-18	1	56*	94*
CCCC(c1nnnn1CC1CCCO1)N1CCN(c2nc3ccccc3s2)CC1 (stereo not given)	21	.	5	-7	0	94*
Cc1ccccc1-n1ncc(C(C)NC(=O)c2ccco2)c1C (stereo not given)	-15	-2	-9	-2	-2	2
Nc1c2c(nc3sc4c(c13)CCCC4)CCCCCC2	-16	54	-14	49	39	55*
NC(=O)c1cnn(-c2cc(Oc3ccccc3)ncn2)c1N	-49	-8	-8	-3	-11	-11
Brc1ccccc1-c1nnc(CSc2nncn2-c2ccccc2)o1	-2	5	6	.	0	98*
Cc1c(C(=O)O)sc(S(=O)(=O)N2CCN(C(=O)CCc3ccccc3)CC2)c1C(=O)O	4	.	.	.	.	.
CSc1ccc(C(=S)N2CCCC2)cc1	9	-10	-4	-1	-20	.
Cc1ccc(S(=O)(=O)NCCC(=O)Nc2cc(S(=O)(=O)N(C)C)ccc2C)cc1C	-15	-11	2	-2	-11	.
OC(COc1ccccc1)CN1CCN(C(c2ccccc2)c2ccccc2)CC1 (stereo not given)	20	25	4	.	14	.
C=CCn1c(=NC(=O)c2cc(Cl)sc2Cl)sc2cc(S(N)(=O)=O)ccc21	33	24	7	10	28	0
Cc1cccc(NC(=O)CCS(=O)(=O)c2cccc3nonc23)c1C	-8	.	4	-5	17	.
O=c1c2ccccc2nc2c3ccccc3c(NCc3ccco3)nn12	-38	-3	17	-5	17	2
COc1ccc(OC)c(C(=O)NC(CC(N)=O)c2ccc(N3CCCCCC3)c([N+](=O)[O-])c2)c1 (stereo not given)	-22	-19	8	3	-5	.
Cc1c(N2C(=O)CS/C2=N\N=C\c2ccc(Cl)cc2)c(=O)n(-c2ccccc2)n1C	9	1	.	-2	-4	77*
COc1ccc(-n2cc(C(=O)Nc3cc([N+](=O)[O-])ccc3OC)c3ccccc3c2=O)cc1	16	-11	9	5	-7	77*
Cc1ccc2nc(NC(=O)CCNS(=O)(=O)c3cccs3)sc2c1	-9	-7	5	12	12	49
O=C(OC1CCCCC1=O)c1ccc(F)c(S(=O)(=O)N2CCOCC2)c1 (stereo not given)	12	-7	2	6	-9	.
O=C(NCCc1ccccc1)c1ccc2c(c1)S(=O)(=O)N=C1CCCCCN12	-19	2	.	2	.	.
CN1CCc2c(sc(NC(=O)c3ccc4ccccc4c3)c2C(N)=O)C1	-7	48	17	7	55*	.
Cc1nn(-c2ccccc2)c2nc(-c3ccncc3)cc(C(=O)NCc3ccco3)c12	38	6	4	.	36	45
CCCC/C(C)=N/NC(=O)c1cn(-c2ccccc2)nc1-c1ccccc1	11	-13	7	-3	-3	1
COc1cccc(-c2nc(-c3ccc(NC(=O)c4cccnc4)cc3)no2)c1	28	18	22	114*	-1	3
c1cc(Nc2ncnc3sc4c(c23)CCC4)ccn1	16	-11	-5	-16	-4	-5
O=C(CCCC(=O)c1ccccc1)Nc1ccc(O)cc1	10	17	-1	-2	-7	.
COc1ccc(OC)c(/C=N/n2c(-c3n[nH]c4c3CCC4)n[nH]c2=S)c1	-22	-8	50*	0	-7	.
COC1=C/C(=C/c2c(N)n3nc(-c4ccc(C)cc4)sc3nc2=O)C=CC1=O	.	.	.	.	.	74*

Screens: PubChem, several laboratories
